From ChEMBL document CHEMBL1140294 (J Med Chem, 2005)

What was measured:
Assay type in all cases: cell-based
[1] = target: T1, ATP-dependent translocase ABCB1 (Homo sapiens, UniProt P08183); experiment: Reversal of P-gp-mediated multidrug resistance in doxorubicin-resistant human K562 cells assessed as increase in nuclear pirarubicin concentration
[2] = target: T1, ATP-dependent translocase ABCB1; experiment: Reversal of P-gp-mediated multidrug resistance in doxorubicin-resistant human K562 cells assessed as drug concentration causing half-maximal increase in nuclear pirarubicin concentration; settings: read-out: Activity
[3] = target: T1, ATP-dependent translocase ABCB1; experiment: Reversal of P-gp-mediated multidrug resistance in human K562 cells assessed as drug concentration causing 40% increase in nuclear pirarubicin concentration
How it was run: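 Doxorubicin-resistant K 562 cells in exponential phase. Pirarubicin uptake monitored by fluorescence at 590 nm (ex 480 nm) in HEPES buffer (pH 7.25) at 37 °C. The reported value, [I]0.5, is the modulator concentration giving a 40% increase in nuclear pirarubicin concentration (α = 0.4).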

T1 sequence (P08183 whole entry): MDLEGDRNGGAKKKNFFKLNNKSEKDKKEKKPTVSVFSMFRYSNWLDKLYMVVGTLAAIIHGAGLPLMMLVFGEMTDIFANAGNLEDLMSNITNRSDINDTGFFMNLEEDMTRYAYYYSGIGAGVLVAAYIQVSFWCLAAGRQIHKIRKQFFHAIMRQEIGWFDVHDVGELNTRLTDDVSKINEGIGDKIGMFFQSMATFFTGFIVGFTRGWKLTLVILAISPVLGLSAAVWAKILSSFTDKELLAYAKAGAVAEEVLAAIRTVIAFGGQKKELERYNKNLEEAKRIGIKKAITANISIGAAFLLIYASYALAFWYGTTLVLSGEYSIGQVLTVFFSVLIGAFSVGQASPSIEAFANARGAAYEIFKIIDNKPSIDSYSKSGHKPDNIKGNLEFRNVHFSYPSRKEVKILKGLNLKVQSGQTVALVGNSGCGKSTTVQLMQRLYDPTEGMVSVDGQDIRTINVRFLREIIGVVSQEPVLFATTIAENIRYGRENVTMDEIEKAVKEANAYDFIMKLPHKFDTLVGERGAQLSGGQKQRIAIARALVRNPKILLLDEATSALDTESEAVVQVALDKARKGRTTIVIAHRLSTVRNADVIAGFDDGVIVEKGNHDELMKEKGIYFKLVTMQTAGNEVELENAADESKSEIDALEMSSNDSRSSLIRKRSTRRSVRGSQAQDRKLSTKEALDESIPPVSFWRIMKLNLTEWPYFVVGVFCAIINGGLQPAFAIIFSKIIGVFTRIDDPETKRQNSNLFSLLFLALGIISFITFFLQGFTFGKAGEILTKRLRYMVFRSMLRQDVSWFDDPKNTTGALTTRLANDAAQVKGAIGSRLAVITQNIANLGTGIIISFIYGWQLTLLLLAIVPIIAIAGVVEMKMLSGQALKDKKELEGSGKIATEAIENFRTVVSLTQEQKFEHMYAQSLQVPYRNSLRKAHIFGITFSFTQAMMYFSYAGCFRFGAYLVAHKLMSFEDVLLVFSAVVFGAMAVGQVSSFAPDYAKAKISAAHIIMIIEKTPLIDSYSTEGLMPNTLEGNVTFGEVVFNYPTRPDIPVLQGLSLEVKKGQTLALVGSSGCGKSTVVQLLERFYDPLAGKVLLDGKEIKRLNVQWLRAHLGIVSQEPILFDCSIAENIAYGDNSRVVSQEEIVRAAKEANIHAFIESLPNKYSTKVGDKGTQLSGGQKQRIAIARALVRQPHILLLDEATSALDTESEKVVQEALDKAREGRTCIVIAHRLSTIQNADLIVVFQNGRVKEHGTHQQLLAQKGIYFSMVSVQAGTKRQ

Row | SMILES | Alpha max [1] | EC50 [2] | Activity [3]
1 | COc1cc(/C=C/C(=O)OCCCN(C)CCN(C)CCCOC(=O)c2cc(OC)c(OC)c(OC)c2)cc(OC)c1OC | 0.78 | 1.3 µM | –
2 | CN(CCCOC(=O)c1c2ccccc2cc2ccccc12)CCN(C)CCCOC(=O)c1c2ccccc2cc2ccccc12 | 0.5 | – | 0.8 µM
3 | COc1cc(/C=C/C(=O)OCCCN(C)CCN(C)CCCOC(=O)/C=C/c2cc(OC)c(OC)c(OC)c2)cc(OC)c1OC | 0.8 | 2.6 µM | –
4 | COc1ccc(C(C#N)(CCC(=O)OCCCN2CCN(CCCOC(=O)c3c4ccccc4cc4ccccc34)CC2)C(C)C)cc1OC (stereo unspecified) | 0.65 | 0.62 µM | –
5 | COc1cc(/C=C/C(=O)OCCCN2CCN(CCCOC(=O)C3c4ccccc4-c4ccccc43)CC2)cc(OC)c1OC | 0.7 | 0.23 µM | –
6 | COc1cc(/C=C/C(=O)OCCCN2CCN(CCCOC(=O)/C=C/c3cc(OC)c(OC)c(OC)c3)CC2)cc(OC)c1OC | 0.8 | 0.37 µM | –
7 | COc1cc(/C=C/C(=O)OCCCN(C)CCCOC(=O)c2cc(OC)c(OC)c(OC)c2)cc(OC)c1OC | 0.9 | 0.6 µM | –
8 | COc1cc(/C=C/C(=O)OCCN(C)CCOC(=O)c2cc(OC)c(OC)c(OC)c2)cc(OC)c1OC | 0.86 | 3.1 µM | –
9 | COc1cc(/C=C/C(=O)OCCCNCCCOC(=O)c2cc(OC)c(OC)c(OC)c2)cc(OC)c1OC | 1 | 0.5 µM | –
10 | COc1cc(/C=C/C(=O)OCCN(C)CCOC(=O)c2ccc(OC)c(OC)c2OC)cc(OC)c1OC | 0.8 | 6.4 µM | –
11 | COc1cc(/C=C/C(=O)OCCOCCN(C)CCOCCOC(=O)c2cc(OC)c(OC)c(OC)c2)cc(OC)c1OC | 0.9 | 4.2 µM | –
12 | COc1cc(/C=C/C(=O)OCCOCCNCCOCCOC(=O)c2cc(OC)c(OC)c(OC)c2)cc(OC)c1OC | 1 | 7 µM | –
13 | COc1ccc(C(C#N)(CCCN(C)c2c3ccccc3cc3ccccc23)C(C)C)cc1OC (stereo unspecified) | 0.7 | 0.05 µM | –
14 | COc1cc(/C=C/C(=O)OCCCN2CCN(CCCOC(=O)c3cc(OC)c(OC)c(OC)c3)CC2)cc(OC)c1OC | 0.61 | 0.38 µM | –
15 | O=C(OCCCN1CCN(CCCOC(=O)c2c3ccccc3cc3ccccc23)CC1)c1c2ccccc2cc2ccccc12 | 0.5 | – | 2.5 µM

More lines, now with the values ahead:

Row | Alpha max [1] | EC50 [2] | Activity [3] | SMILES
16 | 0.7 | 0.19 µM | – | COc1cc(/C=C/C(=O)OCCCN(C)CCN(C)CCCOC(=O)c2c3ccccc3cc3ccccc23)cc(OC)c1OC
17 | 0.74 | 0.4 µM | – | COc1ccc(C(C#N)(CCC(=O)OCCCN(C)CCN(C)CCCOC(=O)c2c3ccccc3cc3ccccc23)C(C)C)cc1OC (stereo unspecified)
18 | 0.7 | 0.8 µM | – | COc1cc(/C=C/C(=O)OCCN(C)CCOC(=O)C2c3ccccc3-c3ccccc32)cc(OC)c1OC
19 | 0.84 | 0.17 µM | – | COc1cc(/C=C/C(=O)OCCOCCN(C)CCOCCOC(=O)c2c3ccccc3cc3ccccc23)cc(OC)c1OC
20 | 0.86 | 3.7 µM | – | COc1cc(/C=C/C(=O)OCCN(C)CCOC(=O)c2ccccc2)cc(OC)c1OC
21 | 0.78 | 0.18 µM | – | COc1cc(/C=C/C(=O)OCCCN(C)CCCOC(=O)c2c3ccccc3cc3ccccc23)cc(OC)c1OC
22 | 0.74 | 0.21 µM | – | COc1cc(/C=C/C(=O)OCCCNCCCOC(=O)c2c3ccccc3cc3ccccc23)cc(OC)c1OC
23 | 0.9 | 2.1 µM | – | COc1ccc(C(C#N)(CCC(=O)OCCCNCCCOC(=O)c2c3ccccc3cc3ccccc23)C(C)C)cc1OC (stereo unspecified)
24 | 0.8 | 0.1 µM | – | COc1cc(/C=C/C(=O)OCCCCCN(C)CCCCCOC(=O)c2c3ccccc3cc3ccccc23)cc(OC)c1OC
25 | 0.55 | 0.15 µM | – | COc1cc(/C=C/C(=O)OCCCCCCCN(C)CCCCCCCOC(=O)c2c3ccccc3cc3ccccc23)cc(OC)c1OC
26 | 0.64 | 0.57 µM | – | COc1cc(/C=C/C(=O)OCCCN(C)CCN(C)CCCOC(=O)C2c3ccccc3-c3ccccc32)cc(OC)c1OC
27 | 0.83 | 0.11 µM | – | COc1cc(/C=C/C(=O)OCCCCCN(C)CCCCCOC(=O)C2c3ccccc3-c3ccccc32)cc(OC)c1OC
28 | 0.6 | 2 µM | – | COc1cc(/C=C/C(=O)OCCCCCCN(C)CCCCCCOC(=O)c2cc(OC)c(OC)c(OC)c2)cc(OC)c1OC
29 | 0.55 | 1 µM | – | COc1cc(/C=C/C(=O)OCCCCCCCN(C)CCCCCCCOC(=O)c2cc(OC)c(OC)c(OC)c2)cc(OC)c1OC
30 | 0.84 | 0.8 µM | – | COc1cc(/C=C/C(=O)OCCCCCN(C)CCCCCOC(=O)c2cc(OC)c(OC)c(OC)c2)cc(OC)c1OC
31 | 0.68 | 0.61 µM | – | COc1cc(/C=C/C(=O)OCCCCCCN(C)CCCCCCOC(=O)c2c3ccccc3cc3ccccc23)cc(OC)c1OC
32 | 0.84 | 1 µM | – | COc1cc(/C=C/C(=O)OCCN(C)CCOC(=O)c2c3ccccc3cc3ccccc23)cc(OC)c1OC
33 | 0.9 | 0.16 µM | – | COc1cc(/C=C/C(=O)OCCCN2CCN(CCCOC(=O)c3c4ccccc4cc4ccccc34)CC2)cc(OC)c1OC
